In ChEMBL document CHEMBL1671821, “Syntheses of 2-amino and 2-halothiazole derivatives as high-affinity metabotropic glutamate receptor subtype 5 ligands and potential radioligands for in vivo imaging” (J Med Chem, 2011):
Values belong to the molecule of their own block, whether it stands above or below them.

Assays:
[1] = biological target: Metabotropic glutamate receptor 5 (Rattus norvegicus, UniProt P31424); assay: Displacement of [3H]MPEP from mGluR5 in rat brain; format: tissue-based
In short: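 Competition binding on rat brain homogenate mGlu5 against [3H]MPEP at 1.0 nM. Run by the NIMH Psychoactive Drug Screening Program. Ki derived from triplicate determinations, n = 6 for some ligands. Values cited from earlier work were not measured here.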

D(4) dopamine receptor = D(4) dopamine receptor (Homo sapiens, UniProt P21917); assay: Binding affinity to dopamine D4 receptor
D(1B) dopamine receptor = D(1B) dopamine receptor (Homo sapiens, UniProt P21918); assay: Binding affinity to dopamine D5 receptor
[2] = biological target: Sodium-dependent dopamine transporter (Homo sapiens, UniProt Q01959); assay: Binding affinity to DAT
[3] = biological target: Delta-type opioid receptor (Homo sapiens, UniProt P41143); assay: Binding affinity to DOR
[4] = Binding affinity to GABAA receptor
[5] = biological target: Kappa-type opioid receptor (Homo sapiens, UniProt P41145); assay: Binding affinity to KOR
Histamine H1 receptor = Histamine H1 receptor (Homo sapiens, UniProt P35367); assay: Binding affinity to histamine H1 receptor
Histamine H2 receptor = Histamine H2 receptor (Homo sapiens, UniProt P25021); assay: Binding affinity to histamine H2 receptor
Histamine H3 receptor = Histamine H3 receptor (Homo sapiens, UniProt Q9Y5N1); assay: Binding affinity to histamine H3 receptor
Histamine H4 receptor = Histamine H4 receptor (Homo sapiens, UniProt Q9H3N8); assay: Binding affinity to histamine H4 receptor
[6] = biological target: Muscarinic acetylcholine receptor M1 (Homo sapiens, UniProt P11229); assay: Binding affinity to muscarinic M1 receptor
[7] = biological target: Muscarinic acetylcholine receptor M2 (Homo sapiens, UniProt P08172); assay: Binding affinity to muscarinic M2 receptor
[8] = biological target: Muscarinic acetylcholine receptor M3 (Homo sapiens, UniProt P20309); assay: Binding affinity to muscarinic M3 receptor
[9] = biological target: Muscarinic acetylcholine receptor M4 (Homo sapiens, UniProt P08173); assay: Binding affinity to muscarinic M4 receptor
[10] = biological target: Muscarinic acetylcholine receptor M5 (Homo sapiens, UniProt P08912); assay: Binding affinity to muscarinic M5 receptor
[11] = biological target: Metabotropic glutamate receptor 1 (Homo sapiens, UniProt Q13255); assay: Binding affinity to mGluR1 receptor
[12] = biological target: Metabotropic glutamate receptor 2 (Homo sapiens, UniProt Q14416); assay: Binding affinity to mGluR2 receptor
[13] = biological target: Metabotropic glutamate receptor 4 (Homo sapiens, UniProt Q14833); assay: Binding affinity to mGluR4 receptor
[14] = biological target: Metabotropic glutamate receptor 6 (Homo sapiens, UniProt O15303); assay: Binding affinity to mGluR6 receptor
[15] = biological target: Metabotropic glutamate receptor 8 (Homo sapiens, UniProt O00222); assay: Binding affinity to mGluR8 receptor
Mu-type opioid receptor = Mu-type opioid receptor (Homo sapiens, UniProt P35372); assay: Binding affinity to MOR
[16] = biological target: Sodium-dependent noradrenaline transporter (Homo sapiens, UniProt P23975); assay: Binding affinity to NET
[17] = Binding affinity to NMDA receptor PCP binding site
[18] = biological target: Sodium-dependent serotonin transporter (Homo sapiens, UniProt P31645); assay: Binding affinity to SERT receptor
[19] = biological target: Sigma non-opioid intracellular receptor 1 (Homo sapiens, UniProt Q99720); assay: Binding affinity to sigma 1 receptor
[20] = Binding affinity to sigma 2 receptor
[21] = biological target: 5-hydroxytryptamine receptor 1A (Homo sapiens, UniProt P08908); assay: Binding affinity to 5HT1A receptor
[22] = biological target: 5-hydroxytryptamine receptor 1B (Homo sapiens, UniProt P28222); assay: Binding affinity to 5HT1B receptor
[23] = biological target: 5-hydroxytryptamine receptor 1D (Homo sapiens, UniProt P28221); assay: Binding affinity to 5HT1D receptor
[24] = biological target: 5-hydroxytryptamine receptor 1E (Homo sapiens, UniProt P28566); assay: Binding affinity to 5HT1E receptor
[25] = biological target: 5-hydroxytryptamine receptor 2A (Homo sapiens, UniProt P28223); assay: Binding affinity to 5HT2A receptor
[26] = biological target: 5-hydroxytryptamine receptor 2B (Homo sapiens, UniProt P41595); assay: Binding affinity to 5HT2B receptor
[27] = biological target: 5-hydroxytryptamine receptor 2C (Homo sapiens, UniProt P28335); assay: Binding affinity to 5HT2C receptor
[28] = biological target: 5-hydroxytryptamine receptor 3A (Homo sapiens, UniProt P46098); assay: Binding affinity to 5HT3 receptor
[29] = biological target: 5-hydroxytryptamine receptor 5A (Homo sapiens, UniProt P47898); assay: Binding affinity to 5HT5A receptor
[30] = biological target: 5-hydroxytryptamine receptor 6 (Homo sapiens, UniProt P50406); assay: Binding affinity to 5HT6 receptor
[31] = biological target: 5-hydroxytryptamine receptor 7 (Homo sapiens, UniProt P34969); assay: Binding affinity to 5HT7 receptor
[32] = biological target: Alpha-1A adrenergic receptor (Homo sapiens, UniProt P35348); assay: Binding affinity to adrenergic alpha1A receptor
[33] = biological target: Alpha-1B adrenergic receptor (Homo sapiens, UniProt P35368); assay: Binding affinity to adrenergic Alpha-1B receptor
[34] = biological target: Alpha-1D adrenergic receptor (Homo sapiens, UniProt P25100); assay: Binding affinity to adrenergic Alpha-1D receptor
[35] = biological target: Alpha-2A adrenergic receptor (Homo sapiens, UniProt P08913); assay: Binding affinity to adrenergic alpha2A receptor
[36] = biological target: Alpha-2B adrenergic receptor (Homo sapiens, UniProt P18089); assay: Binding affinity to adrenergic alpha2B receptor
[37] = biological target: Alpha-2C adrenergic receptor (Homo sapiens, UniProt P18825); assay: Binding affinity to adrenergic Alpha-2C receptor
[38] = biological target: Beta-1 adrenergic receptor (Homo sapiens, UniProt P08588); assay: Binding affinity to adrenergic beta1 receptor
[39] = biological target: Beta-2 adrenergic receptor (Homo sapiens, UniProt P07550); assay: Binding affinity to adrenergic beta2 receptor
[40] = biological target: Beta-3 adrenergic receptor (Homo sapiens, UniProt P13945); assay: Binding affinity to adrenergic beta3 receptor
[41] = Binding affinity to benzodiazepine receptor in rat brain; format: tissue-based
D(1A) dopamine receptor = D(1A) dopamine receptor (Homo sapiens, UniProt P21728); assay: Binding affinity to dopamine D1 receptor
D(2) dopamine receptor = D(2) dopamine receptor (Homo sapiens, UniProt P14416); assay: Binding affinity to dopamine D2 receptor
D(3) dopamine receptor = D(3) dopamine receptor (Homo sapiens, UniProt P35462); assay: Binding affinity to dopamine D3 receptor

Metabotropic glutamate receptor 5, sequence (P31424 whole entry): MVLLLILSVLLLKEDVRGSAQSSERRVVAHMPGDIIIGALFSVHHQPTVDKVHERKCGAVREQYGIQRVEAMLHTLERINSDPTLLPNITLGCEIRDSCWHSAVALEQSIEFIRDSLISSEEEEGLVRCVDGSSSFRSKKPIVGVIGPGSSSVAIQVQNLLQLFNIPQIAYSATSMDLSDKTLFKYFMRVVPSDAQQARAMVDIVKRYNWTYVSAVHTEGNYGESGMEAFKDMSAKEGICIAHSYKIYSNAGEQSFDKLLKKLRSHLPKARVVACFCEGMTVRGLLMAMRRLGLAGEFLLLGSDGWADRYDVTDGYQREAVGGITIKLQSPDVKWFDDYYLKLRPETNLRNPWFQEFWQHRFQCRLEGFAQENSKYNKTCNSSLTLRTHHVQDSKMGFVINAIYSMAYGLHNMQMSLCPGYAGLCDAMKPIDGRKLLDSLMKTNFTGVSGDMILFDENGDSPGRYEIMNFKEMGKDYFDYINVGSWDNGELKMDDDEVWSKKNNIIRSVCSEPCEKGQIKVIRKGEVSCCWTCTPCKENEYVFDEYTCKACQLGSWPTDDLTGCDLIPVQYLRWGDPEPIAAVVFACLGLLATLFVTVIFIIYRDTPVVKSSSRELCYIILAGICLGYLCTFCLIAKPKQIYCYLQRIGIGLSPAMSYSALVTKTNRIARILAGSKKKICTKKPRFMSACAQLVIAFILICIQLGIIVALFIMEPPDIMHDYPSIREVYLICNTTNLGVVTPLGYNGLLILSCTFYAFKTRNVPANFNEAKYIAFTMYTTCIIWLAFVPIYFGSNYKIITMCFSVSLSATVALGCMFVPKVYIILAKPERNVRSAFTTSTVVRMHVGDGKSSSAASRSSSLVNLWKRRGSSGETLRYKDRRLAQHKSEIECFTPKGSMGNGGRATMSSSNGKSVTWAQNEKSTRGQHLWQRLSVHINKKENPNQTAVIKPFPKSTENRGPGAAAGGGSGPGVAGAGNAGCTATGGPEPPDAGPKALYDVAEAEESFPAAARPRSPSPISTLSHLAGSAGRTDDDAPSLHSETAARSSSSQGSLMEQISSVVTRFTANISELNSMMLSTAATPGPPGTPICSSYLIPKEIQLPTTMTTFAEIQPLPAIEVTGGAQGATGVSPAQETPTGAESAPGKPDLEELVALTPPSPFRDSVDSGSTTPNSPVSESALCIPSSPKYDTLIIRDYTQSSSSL
5-hydroxytryptamine receptor 6, sequence (P50406 whole entry): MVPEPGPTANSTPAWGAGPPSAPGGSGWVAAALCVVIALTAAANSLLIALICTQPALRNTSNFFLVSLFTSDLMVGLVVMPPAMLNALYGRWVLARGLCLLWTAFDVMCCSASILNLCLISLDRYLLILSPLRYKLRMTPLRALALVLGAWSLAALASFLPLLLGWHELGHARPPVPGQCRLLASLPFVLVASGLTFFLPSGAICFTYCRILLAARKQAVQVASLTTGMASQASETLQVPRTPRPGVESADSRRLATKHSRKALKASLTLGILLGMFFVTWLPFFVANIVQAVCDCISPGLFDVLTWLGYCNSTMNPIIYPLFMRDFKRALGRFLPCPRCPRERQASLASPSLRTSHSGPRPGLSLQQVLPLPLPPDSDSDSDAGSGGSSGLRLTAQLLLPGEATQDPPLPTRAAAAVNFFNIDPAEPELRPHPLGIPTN
5-hydroxytryptamine receptor 1B, sequence (P28222 whole entry): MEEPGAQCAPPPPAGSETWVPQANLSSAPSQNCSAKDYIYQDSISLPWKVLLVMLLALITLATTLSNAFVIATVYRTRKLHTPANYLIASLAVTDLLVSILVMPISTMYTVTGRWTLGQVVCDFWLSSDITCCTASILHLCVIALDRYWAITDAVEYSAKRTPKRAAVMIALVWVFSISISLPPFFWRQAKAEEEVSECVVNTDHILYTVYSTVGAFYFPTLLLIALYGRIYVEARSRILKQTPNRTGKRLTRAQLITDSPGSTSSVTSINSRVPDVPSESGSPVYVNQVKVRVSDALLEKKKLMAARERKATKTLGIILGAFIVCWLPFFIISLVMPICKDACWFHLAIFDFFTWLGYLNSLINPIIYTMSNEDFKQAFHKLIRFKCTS
Metabotropic glutamate receptor 2, sequence (Q14416 whole entry): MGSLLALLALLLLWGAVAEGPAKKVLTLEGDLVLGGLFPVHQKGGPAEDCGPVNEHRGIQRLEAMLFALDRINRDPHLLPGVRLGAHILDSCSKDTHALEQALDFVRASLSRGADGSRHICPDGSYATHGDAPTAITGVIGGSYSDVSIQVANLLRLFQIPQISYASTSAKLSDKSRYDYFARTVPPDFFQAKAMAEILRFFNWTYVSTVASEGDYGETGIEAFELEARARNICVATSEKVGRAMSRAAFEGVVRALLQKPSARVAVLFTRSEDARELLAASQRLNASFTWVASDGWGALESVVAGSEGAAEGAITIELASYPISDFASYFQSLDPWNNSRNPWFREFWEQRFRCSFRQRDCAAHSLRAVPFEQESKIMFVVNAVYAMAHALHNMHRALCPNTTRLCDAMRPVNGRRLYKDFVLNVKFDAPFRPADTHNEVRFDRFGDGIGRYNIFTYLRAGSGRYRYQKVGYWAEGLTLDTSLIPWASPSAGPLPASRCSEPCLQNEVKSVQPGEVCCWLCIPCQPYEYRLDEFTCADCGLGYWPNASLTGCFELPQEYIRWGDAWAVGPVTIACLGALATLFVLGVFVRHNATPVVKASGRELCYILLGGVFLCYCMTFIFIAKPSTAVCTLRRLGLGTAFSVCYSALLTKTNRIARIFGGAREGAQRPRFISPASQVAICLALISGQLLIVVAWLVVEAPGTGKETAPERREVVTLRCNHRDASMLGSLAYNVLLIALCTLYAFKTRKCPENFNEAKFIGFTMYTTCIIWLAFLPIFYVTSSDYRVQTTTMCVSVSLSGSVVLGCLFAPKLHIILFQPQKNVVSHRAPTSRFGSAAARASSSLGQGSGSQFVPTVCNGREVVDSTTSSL
Metabotropic glutamate receptor 8, sequence (O00222 whole entry): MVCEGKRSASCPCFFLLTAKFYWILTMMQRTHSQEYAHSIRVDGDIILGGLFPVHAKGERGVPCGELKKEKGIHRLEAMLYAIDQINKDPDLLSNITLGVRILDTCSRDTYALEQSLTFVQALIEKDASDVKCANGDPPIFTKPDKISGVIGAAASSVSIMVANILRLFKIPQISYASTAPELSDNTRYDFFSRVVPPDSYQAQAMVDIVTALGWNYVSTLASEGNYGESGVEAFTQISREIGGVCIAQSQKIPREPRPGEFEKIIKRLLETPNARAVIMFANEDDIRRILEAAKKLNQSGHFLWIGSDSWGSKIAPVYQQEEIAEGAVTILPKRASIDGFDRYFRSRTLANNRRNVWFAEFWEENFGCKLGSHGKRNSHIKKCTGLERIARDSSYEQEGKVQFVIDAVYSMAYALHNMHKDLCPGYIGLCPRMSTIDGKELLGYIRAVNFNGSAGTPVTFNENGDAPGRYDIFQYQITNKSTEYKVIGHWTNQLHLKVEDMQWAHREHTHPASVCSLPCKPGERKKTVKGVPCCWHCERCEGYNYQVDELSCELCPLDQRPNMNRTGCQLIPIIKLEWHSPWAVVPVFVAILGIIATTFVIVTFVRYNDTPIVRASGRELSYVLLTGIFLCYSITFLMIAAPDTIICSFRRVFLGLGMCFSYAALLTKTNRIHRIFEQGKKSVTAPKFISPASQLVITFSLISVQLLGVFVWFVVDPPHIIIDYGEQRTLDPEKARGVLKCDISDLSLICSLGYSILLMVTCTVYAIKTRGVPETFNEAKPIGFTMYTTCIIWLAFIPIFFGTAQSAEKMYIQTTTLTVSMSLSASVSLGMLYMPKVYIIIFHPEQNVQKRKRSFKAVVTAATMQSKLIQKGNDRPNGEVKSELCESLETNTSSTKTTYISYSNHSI
5-hydroxytryptamine receptor 5A, sequence (P47898 whole entry): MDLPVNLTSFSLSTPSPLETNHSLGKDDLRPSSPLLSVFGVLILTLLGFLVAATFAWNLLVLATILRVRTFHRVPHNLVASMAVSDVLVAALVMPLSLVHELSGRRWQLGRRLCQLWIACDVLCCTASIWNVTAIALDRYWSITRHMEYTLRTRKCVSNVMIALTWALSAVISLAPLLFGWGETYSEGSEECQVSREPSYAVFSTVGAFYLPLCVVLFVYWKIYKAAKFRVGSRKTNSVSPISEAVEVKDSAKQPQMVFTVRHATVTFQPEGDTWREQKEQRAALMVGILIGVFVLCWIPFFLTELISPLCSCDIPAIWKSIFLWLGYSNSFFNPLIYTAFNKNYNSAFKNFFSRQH
Mu-type opioid receptor, sequence (P35372 whole entry): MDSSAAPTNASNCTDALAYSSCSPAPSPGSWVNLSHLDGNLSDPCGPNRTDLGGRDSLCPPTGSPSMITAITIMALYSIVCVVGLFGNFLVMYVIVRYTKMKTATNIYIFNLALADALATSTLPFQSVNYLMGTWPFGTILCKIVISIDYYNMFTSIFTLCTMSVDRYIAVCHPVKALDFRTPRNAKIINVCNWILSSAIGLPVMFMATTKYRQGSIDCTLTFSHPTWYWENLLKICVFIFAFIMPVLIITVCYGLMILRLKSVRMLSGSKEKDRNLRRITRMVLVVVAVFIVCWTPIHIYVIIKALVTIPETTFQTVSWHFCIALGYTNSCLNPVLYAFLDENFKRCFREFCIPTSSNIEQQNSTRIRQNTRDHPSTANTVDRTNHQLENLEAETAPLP
Alpha-2B adrenergic receptor, sequence (P18089 whole entry): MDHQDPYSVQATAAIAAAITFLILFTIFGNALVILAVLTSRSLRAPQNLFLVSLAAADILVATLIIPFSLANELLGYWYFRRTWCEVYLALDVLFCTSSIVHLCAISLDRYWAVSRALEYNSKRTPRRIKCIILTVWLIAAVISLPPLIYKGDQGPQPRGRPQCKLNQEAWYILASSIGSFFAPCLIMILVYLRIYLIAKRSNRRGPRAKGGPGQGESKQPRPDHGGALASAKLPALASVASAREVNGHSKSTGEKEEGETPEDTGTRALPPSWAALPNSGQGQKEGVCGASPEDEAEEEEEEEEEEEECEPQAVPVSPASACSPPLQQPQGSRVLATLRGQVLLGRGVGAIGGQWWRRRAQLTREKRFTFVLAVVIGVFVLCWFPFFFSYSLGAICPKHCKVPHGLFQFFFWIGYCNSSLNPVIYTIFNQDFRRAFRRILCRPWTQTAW

Compound: N#Cc1cc(F)cc(C#Cc2csc(N)n2)c1
Ki [1]: 0.25 nM

Compound: COc1cccc(C#Cc2csc(N)n2)c1
Ki [1]: 18.6 nM

Compound: N#Cc1cc(F)cc(C#Cc2csc(Cl)n2)c1
Ki [1]: 0.4 nM

Compound: COc1cccc(C#Cc2csc(Cl)n2)c1
Ki [1]: 8.1 nM

Compound: N#Cc1cc(F)cc(C#Cc2csc(Br)n2)c1
Ki [1]: 0.95 nM

Compound: COc1cccc(C#Cc2csc(Br)n2)c1
Ki [1]: 22.3 nM

Compound: N#Cc1cc(F)cc(C#Cc2csc(I)n2)c1
Ki [1]: 1.3 nM

Compound: COc1cccc(C#Cc2csc(I)n2)c1
Ki [1]: 133 nM

Compound: N#Cc1cc(F)cc(C#Cc2csc(CF)n2)c1
Ki [1]: 0.036 nM

More lines, now with the values ahead:

Ki [1]: 22.7 nM
Compound: COc1cccc(C#Cc2csc(F)n2)c1

Ki [1]: 0.9 nM
Compound: N#Cc1cccc(C#Cc2csc(N)n2)c1

Ki [1]: 5.9 nM
Compound: N#CCc1cccc(C#Cc2csc(N)n2)c1

Ki [1]: 0.27 nM
Compound: N#Cc1cccc(C#Cc2csc(Cl)n2)c1

Ki [1]: 3.1 nM
Compound: N#CCc1cccc(C#Cc2csc(Cl)n2)c1

Ki [1]: 3.7 nM
Compound: N#Cc1cccc(C#Cc2csc(Br)n2)c1

Ki [1]: 3.3 nM
Compound: N#CCc1cccc(C#Cc2csc(Br)n2)c1

Ki [1]: 4.2 nM
Compound: N#Cc1cccc(C#Cc2csc(I)n2)c1

Ki [1]: 23.3 nM
Compound: N#CCc1cccc(C#Cc2csc(I)n2)c1

Ki [1]: 1.6 nM
Compound: N#Cc1cccc(C#Cc2csc(F)n2)c1

Ki (D(4) dopamine receptor): > 10 µM
Ki (D(1B) dopamine receptor): > 10 µM
Ki [2]: > 10 µM
Ki [3]: > 10 µM
Ki [4]: > 10 µM
Ki [5]: > 10 µM
Ki (Histamine H1 receptor): > 10 µM
Ki (Histamine H2 receptor): > 10 µM
Ki (Histamine H3 receptor): > 10 µM
Ki (Histamine H4 receptor): > 10 µM
Ki [6]: > 10 µM
Ki [7]: > 10 µM
Ki [8]: > 10 µM
Ki [9]: > 10 µM
Ki [10]: > 10 µM
Ki [11]: > 10 µM
Ki [12]: > 10 µM
Ki [13]: > 10 µM
Ki [14]: > 10 µM
Ki [15]: > 10 µM
Ki (Mu-type opioid receptor): > 10 µM
Ki [16]: > 10 µM
Ki [17]: > 10 µM
Ki [18]: > 10 µM
Ki [19]: > 10 µM
Ki [20]: > 10 µM
Ki [1]: 0.28 nM
Ki [21]: > 10 µM
Ki [22]: > 10 µM
Ki [23]: > 10 µM
Ki [24]: > 10 µM
Ki [25]: > 10 µM
Ki [26]: > 10 µM
Ki [27]: > 10 µM
Ki [28]: > 10 µM
Ki [29]: > 10 µM
Ki [30]: > 10 µM
Ki [31]: > 10 µM
Ki [32]: > 10 µM
Ki [33]: > 10 µM
Ki [34]: > 10 µM
Ki [35]: > 10 µM
Ki [36]: > 10 µM
Ki [37]: > 10 µM
Ki [38]: > 10 µM
Ki [39]: > 10 µM
Ki [40]: > 10 µM
Ki [41]: > 10 µM
Ki (D(1A) dopamine receptor): > 10 µM
Ki (D(2) dopamine receptor): > 10 µM
Ki (D(3) dopamine receptor): > 10 µM
Compound: N#Cc1cc(F)cc(C#Cc2csc(F)n2)c1

Ki [1]: 3.9 nM
Compound: N#CCc1cccc(C#Cc2csc(F)n2)c1

Ki [1]: 122 nM
Compound: Fc1nc(C#Cc2ccccc2)cs1

Ki [1]: 0.08 nM
Compound: Cc1nc(C#Cc2cc(F)cc(C#N)c2)cs1
